Calls of active or inactive are those of the source. The calls are words filed in the database; no cut-off is given here.
Columns and labels:
Canavalia ensiformis [1] = assay: Inhibition of alpha-mannosidase from jack bean at 1 mM at pH 5
How it was run: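 Glycosidase panel of commercial enzymes assayed at each enzyme's optimal pH with compound at 1 mM; percentage inhibition of enzyme activity calculated.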

[2] = Cytotoxicity in human B-CLL assessed as pre-necrotic cells at 50 uM after 24 hrs by annexin V/propidium iodide staining based flow cytometry (reference value: 1.3 to 3.7%); assay type: functional
[3] = Cytotoxicity in human multiple myeloma cells assessed as early apoptotic cells at 200 uM after 24 hrs by annexin V/propidium iodide staining based flow cytometry (reference value: 0.1%); assay type: functional, Multiple myeloma cell
[4] = Cytotoxicity in human multiple myeloma cells assessed as viable cells at 200 uM after 24 hrs by annexin V/propidium iodide staining based flow cytometry (reference value: 48.2%); assay type: functional; settings: Multiple myeloma cell, read-out: Activity
SK-BR-3 [5] = assay: Cell cycle arrest in human SKBR3 cells by accumulation of cells at S phase at 50 uM after 48 hrs by propidium iodide-staining based flow cytometry (reference value: 30%); assay type: functional
SK-BR-3 [6] = assay: Increase in CDKN1A mRNA level in human SKBR3 cells at 50 uM after 12 hrs by TLDA; assay type: functional, cell-based
How it was run: (§1)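 SKBR3 and MCF7 cells seeded at 2 × 10⁵ per well, treated 12 h with 50 µM compound (DMSO stock); total RNA extracted, cDNA made with random hexamers, gene expression profiled by TaqMan low-density arrays (qPCR, duplicate per gene). Normalised to RPLP0; fold change versus DMSO vehicle-treated cells, calculated as 2^-ΔΔCT.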

MCF7 [7] = assay: Increase in CDKN1A mRNA level in human MCF7 cells at 50 uM after 12 hrs by TLDA; assay type: functional, cell-based; how it was run: as §1
SK-BR-3 [8] = assay: Cell cycle arrest in human SKBR3 cells by accumulation of cells at G1 phase at 50 uM after 48 hrs by propidium iodide-staining based flow cytometry (reference value: 54%); assay type: functional
[9] = Cytotoxicity in human B-CLL assessed as viable cells at 50 uM after 24 hrs by annexin V/propidium iodide staining based flow cytometry (reference value: 65.8 to 78%); assay type: functional; settings: read-out: Activity
SK-BR-3 [10] = assay: Decrease in ID1 mRNA level in human SKBR3 cells at 50 uM after 12 hrs by TLDA; assay type: functional, cell-based; how it was run: as §1
SK-BR-3 [11] = assay: Cell cycle arrest in human SKBR3 cells by accumulation of cells at G1 phase at 200 uM after 48 hrs by propidium iodide-staining based flow cytometry (reference value: 54%); assay type: functional
Jurkat = assay: Cytotoxicity in human Jurkat cells overexpressing Bcl2 assessed as cell death at 50 uM after 72 hrs by propidium iodide-staining based flow cytometry; assay type: functional
How it was run: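 Jurkat T cells stably overexpressing Bcl-2, plus vector controls, in RPMI-1640 with 10% FBS. Seeded at 4×10⁴ per well and treated for 72 h with 40 µM etoposide, 2 µM doxorubicin or 50 µM compound. Dead cells counted by propidium iodide staining and flow cytometry; means of triplicates with SD.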

MCF7 [12] = assay: Decrease in hTERT mRNA level in human MCF7 cells at 50 uM after 12 hrs by TLDA; assay type: functional, cell-based; how it was run: as §1
[13] = Cytotoxicity in human multiple myeloma cells assessed as viable cells at 100 uM after 24 hrs by annexin V/propidium iodide staining based flow cytometry (reference value: 48.2%); assay type: functional; settings: Multiple myeloma cell, read-out: Activity
[14] = Cytotoxicity in human B-CLL assessed as pre-necrotic cells at 100 uM after 24 hrs by annexin V/propidium iodide staining based flow cytometry (reference value: 1.3 to 3.7%); assay type: functional
Canavalia ensiformis [15] = assay: Inhibition of beta-N-acetylglucosaminidase from jack bean at pH 5; parameters: concentration or dose not given beside the values; settings: concentration not given here
[16] = Cytotoxicity in human B-CLL assessed as late apoptotic/necrotic cells at 200 uM after 24 hrs by annexin V/propidium iodide staining based flow cytometry (reference value: 10 to 14.7%); assay type: functional
SK-BR-3 [17] = assay: Cell cycle arrest in human SKBR3 cells by accumulation of cells at S phase at 200 uM after 48 hrs by propidium iodide-staining based flow cytometry (reference value: 30%); assay type: functional

- inhibition (Canavalia ensiformis [1]): 98%
- inhibition (Canavalia ensiformis [15]): < 10%
SMILES: OC[C@H](NC[C@H]1NC[C@H](O)[C@@H]1O)c1ccc(-c2ccc(C(F)(F)F)cc2)cc1
- Activity [2]: 0.8%
- Activity [3]: 0.3%
- viability at 200 µM [4]: 3%
- Activity (SK-BR-3 [5]): 30%
- Activity (SK-BR-3 [6]): Active
- Activity (MCF7 [7]): Active
- Activity (SK-BR-3 [8]): 57%
- viability at 50 µM [9]: 27%
- Activity (SK-BR-3 [10]): Active
- Activity (SK-BR-3 [11]): 42%
- Activity (Jurkat): Active
- Activity (MCF7 [12]): Active
- viability at 100 µM [13]: 27.6%
- Activity [14]: 0.8%
- Activity [16]: 55.6%
- Activity (SK-BR-3 [17]): 16%
